Measurements: ChEMBL document CHEMBL1121500, “Nitrobenzyl halides and carbamates as prototype bioreductive alkylating agents” (1980)
In brackets after ≈: the same amount, converted by molar mass.

Experiments:
Format in all cases: functional
EMT6 [1] = assay: Drug concentration required to achieve 50% kill of EMT6 cells under hypoxic conditions.; conditions: Mus musculus, read-out: ED50 (the source's name)
Method in brief: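 Mouse EMT6 tumour monolayers in Waymouth's medium + 15% fetal calf serum. Hypoxia: flasks stoppered and gassed 95% N2/5% CO2 for 4 h at 37 °C, then drug added in acetone without breaking hypoxia. 1 h exposure, 0.01-500 μM. Cells washed, trypsinised, plated in replicate dishes under air; colonies scored after 8-10 days. ED50 from survival curves; ≥3 experiments.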

EMT6 [2] = assay: Drug concentration required to achieve 50% kill of EMT6 cells under oxygenated conditions.; conditions: Mus musculus, read-out: ED50 (the source's name)
Method in brief: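 EMT6 monolayers in Waymouth's medium + 15% fetal calf serum, held in 95% air/5% CO2 in parallel with the hypoxic flasks. Drug in acetone, 0.01-500 μM, 1 h at 37 °C. Cells then trypsinised and replated in replicate dishes; surviving fraction by colony formation after 8-10 days. Concentration for 50% kill read from survival curves; at least three experiments per drug.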

[3] = Ratio of ED50 (aerobic) to ED50 (hypoxic)
Method in brief: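 Concentration giving 50% kill of EMT6 cells under aeration (95% air/5% CO2) divided by that under chronic hypoxia (95% N2/5% CO2, 4 h pre-gassing). Both from 1 h drug exposure at 37 °C with colony-formation read-out after 8-10 days.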

Row | SMILES | EC50 (EMT6 [1]) [µg/mL] | EC50 (EMT6 [2]) [µg/mL] | Ratio [3]
1 | O=C(Nc1ccccc1)OCc1ccccc1[N+](=O)[O-] | 0.22 (≈ 0.808 µM) | 6.8 (≈ 25 µM) | 31
2 | O=[N+]([O-])c1ccc(CO)cc1 [PARANITROBENZYL ALCOHOL] | 0.77 (≈ 5.03 µM) | 2.6 (≈ 17 µM) | 3.3
3 | O=C(NCCCl)OCc1ccccc1[N+](=O)[O-] | 0.65 (≈ 2.51 µM) | 52 (≈ 201 µM) | 80
4 | O=C(Nc1ccccc1)OCc1ccc([N+](=O)[O-])cc1 | 0.08 (≈ 0.294 µM) | 0.22 (≈ 0.808 µM) | 2.7
5 | CNC(=O)OCc1ccc([N+](=O)[O-])cc1 | 0.03 (≈ 0.143 µM) | 0.63 (≈ 3 µM) | 21
6 | O=[N+]([O-])c1ccccc1CCl | 0.1 (≈ 0.583 µM) | 1.2 (≈ 6.99 µM) | 12
7 | O=[N+]([O-])c1ccccc1CO | 1.5 (≈ 9.8 µM) | 3 (≈ 19.6 µM) | 2
8 | O=[N+]([O-])c1ccc(CCl)cc1 | 0.07 (≈ 0.408 µM) | 0.14 (≈ 0.816 µM) | 2
9 | O=[N+]([O-])c1ccc(CBr)cc1 | 0.06 (≈ 0.278 µM) | 0.1 (≈ 0.463 µM) | 1.7
10 | CNC(=O)OCc1ccccc1[N+](=O)[O-] | 0.006 (≈ 0.0285 µM) | 3.57 (≈ 17 µM) | 595
11 | O=C(NCCCl)OCc1ccc([N+](=O)[O-])cc1 | 10 (≈ 38.7 µM) | 31 (≈ 120 µM) | 3.1
12 | O=[N+]([O-])c1ccccc1CBr | 0.06 (≈ 0.278 µM) | 1.5 (≈ 6.94 µM) | 25
